Measured values as given in ChEMBL document CHEMBL4138104, “Indole carboxylic acid esters of melampomagnolide B are potent anticancer agents against both hematological and solid tumor cells” (Eur J Med Chem, 2017).
Calls of active or inactive are those of the source. The calls are words filed in the database; no cut-off is given here.

Columns and labels:
[1] = tested on: TK-10; assay: Growth inhibition of human TK10 cells incubated for 48 hrs by sulforhodamine B assay; type: functional; settings: TK-10, 48 h
Summary of the method: (§1)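 NCI-60 screen run at NCI. Cells grown in RPMI medium with 5% FBS and 2 mM L-glutamine, plated at 5,000–40,000 cells/well, and preincubated 24 h at 37 °C. Time-zero plates were TCA-fixed. Compounds came from DMSO stocks and were tested at five concentrations from 10^-4 to 10^-8 M for 48 h. Cells were then TCA-fixed, stained with 0.4% SRB, and OD read at 515 nm. GI50 is the concentration giving a 50% reduction in net protein increase versus control.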

[2] = tested on: OVCAR-4; assay: Growth inhibition of human OVCAR4 cells incubated for 48 hrs by sulforhodamine B assay; type: functional; settings: OVCAR-4, 48 h
Summary of the method: (§2)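 NCI-60 screen. Compounds were dosed at five concentrations spanning 10^-4 to 10^-8 M for 48 h at 37 °C. Cells were TCA-fixed, stained with 0.4% SRB and read at 515 nm against time-zero and vehicle controls. GI50 is the concentration giving a 50% reduction in net protein increase.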

[3] = tested on: DU-145; assay: Growth inhibition of human DU145 cells incubated for 48 hrs by sulforhodamine B assay; type: functional; settings: DU-145, 48 h; summary of the method: as §2
[4] = tested on: M14; assay: Growth inhibition of human M14 cells incubated for 48 hrs by sulforhodamine B assay; type: functional; settings: M14, 48 h; summary of the method: as §2
[5] = tested on: ACHN; assay: Growth inhibition of human ACHN cells incubated for 48 hrs by sulforhodamine B assay; type: functional; summary of the method: as §2
[6] = tested on: SNB-75; assay: Growth inhibition of human SNB75 cells incubated for 48 hrs by sulforhodamine B assay; type: functional; settings: SNB-75, 48 h; summary of the method: as §1
[7] = tested on: SK-MEL-5; assay: Growth inhibition of human SK-MEL-5 cells incubated for 48 hrs by sulforhodamine B assay; type: functional; settings: SK-MEL-5, 48 h; summary of the method: as §2
[8] = tested on: PC-3; assay: Growth inhibition of human PC3 cells incubated for 48 hrs by sulforhodamine B assay; type: functional; settings: PC-3, 48 h; summary of the method: as §2
[9] = tested on: SK-MEL-2; assay: Growth inhibition of human SK-MEL-2 cells incubated for 48 hrs by sulforhodamine B assay; type: functional; settings: SK-MEL-2, 48 h; summary of the method: as §2
[10] = tested on: 786-0; assay: Growth inhibition of human 786-0 cells incubated for 48 hrs by sulforhodamine B assay; type: functional; settings: 786-0, 48 h; summary of the method: as §2
[11] = tested on: SR; assay: Growth inhibition of human SR cells incubated for 48 hrs by sulforhodamine B assay; type: functional; summary of the method: as §1
[12] = tested on: CAKI-1; assay: Growth inhibition of human Caki1 cells incubated for 48 hrs by sulforhodamine B assay; type: functional; settings: CAKI-1, 48 h; summary of the method: as §2
[13] = tested on: EKVX; assay: Growth inhibition of human EKVX cells incubated for 48 hrs by sulforhodamine B assay; type: functional; summary of the method: as §2
[14] = tested on: OVCAR-3; assay: Growth inhibition of human OVCAR3 cells incubated for 48 hrs by sulforhodamine B assay; type: functional; settings: OVCAR-3, 48 h; summary of the method: as §2
[15] = tested on: T47D; assay: Growth inhibition of human T47D cells incubated for 48 hrs by sulforhodamine B assay; type: functional; summary of the method: as §1
[16] = tested on: MDA-MB-231; assay: Growth inhibition of human MDA-MB-231/ATCC cells incubated for 48 hrs by sulforhodamine B assay; type: functional; settings: MDA-MB-231, 48 h; summary of the method: as §2
[17] = tested on: IGROV-1; assay: Growth inhibition of human IGROV1 cells incubated for 48 hrs by sulforhodamine B assay; type: functional; settings: IGROV-1, 48 h; summary of the method: as §2
[18] = tested on: K562; assay: Growth inhibition of human K562 cells incubated for 48 hrs by sulforhodamine B assay; type: functional; settings: K562, 48 h; summary of the method: as §2
[19] = tested on: HOP-62; assay: Growth inhibition of human HOP62 cells incubated for 48 hrs by sulforhodamine B assay; type: functional; settings: HOP-62, 48 h; summary of the method: as §2
[20] = tested on: MDA-MB-435; assay: Growth inhibition of human MDA-MB-435 cells incubated for 48 hrs by sulforhodamine B assay; type: functional; settings: MDA-MB-435, 48 h; summary of the method: as §2
[21] = tested on: COLO 205; assay: Growth inhibition of human COLO205 cells incubated for 48 hrs by sulforhodamine B assay; type: functional; settings: COLO 205, 48 h; summary of the method: as §2
[22] = tested on: Hs-578T; assay: Growth inhibition of human Hs 578T cells incubated for 48 hrs by sulforhodamine B assay; type: functional; summary of the method: as §2
[23] = tested on: MDA-MB-468; assay: Growth inhibition of human MDA-MB-468 cells incubated for 48 hrs by sulforhodamine B assay; type: functional; settings: MDA-MB-468, 48 h; summary of the method: as §2
[24] = Solubility of the compound in water; type: physicochemical; settings: buffer
[25] = tested on: BT-549; assay: Growth inhibition of human BT549 cells incubated for 48 hrs by sulforhodamine B assay; type: functional; settings: BT-549, 48 h; summary of the method: as §2
[26] = species: Rattus norvegicus; assay: Induction of cell detachment in rat 9LSF cells at 20 uM after 48 hrs by microscopic analysis; type: functional, cell-based
Summary of the method: (§3)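 Rat 9L-SF gliosarcoma cells were grown in DMEM/F12 with 10% iron-supplemented calf serum at 37 °C under 5% CO2. Treatment was applied to 50% confluent monolayers. Cell detachment and necrosis were scored visually by microscopy.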

[27] = Induction of apoptosis in AML02 cells isolated from acute myelogenous leukemia patient after 24 hrs by annexin V/7-AAD/propidium iodide staining-based flow cytometric method; type: functional, cell-based; settings: Homo sapiens
Summary of the method: (§4)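 Primary AML specimens from consenting patients were Ficoll-separated and some were cryopreserved. Cells were held 1 h in serum-free IMDM with 20% BIT 9500, LDL and beta-mercaptoethanol before drug. Drugs were diluted from DMSO stock into PBS, final DMSO ≤0.5%. Dosing was 0.5–10 μM for 24 h. Annexin V/7-AAD flow cytometry scored double-negative (non-apoptotic) cells, normalized to vehicle, in triplicate, and EC50 came from dose-response curves.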

[28] = Induction of apoptosis in AML03 cells isolated from acute myelogenous leukemia patient after 24 hrs by annexin V/7-AAD/propidium iodide staining-based flow cytometric method; type: functional, cell-based; settings: Homo sapiens; summary of the method: as §4
[29] = species: Rattus norvegicus; assay: Induction of necrosis in rat 9LSF cells at 20 uM after 48 hrs by microscopic analysis; type: functional, cell-based; summary of the method: as §3
[30] = Potency index, ratio of melampomagnolide-B EC50 to compound EC50 for human M9-ENL1 cells; type: functional
Summary of the method: (§5)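 M9-ENL1 AML cells, derived by MLL-ENL transduction of human blood cells, were plated at 10^6 cells/mL in alpha-MEM with 5% human plasma, 20% FBS, SCF, IL-3, IL-7 and FLT3 ligand. Exposure was 24 h. Non-apoptotic (Annexin V/7-AAD double-negative) fraction was normalized to vehicle, in triplicate, to give EC50. PTL and MMB were run as reference controls.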

[31] = Induction of apoptosis in AML01 cells isolated from acute myelogenous leukemia patient after 24 hrs by annexin V/7-AAD/propidium iodide staining-based flow cytometric method; type: functional, cell-based; settings: Homo sapiens, AML01, 24 h; summary of the method: as §4
[32] = species: Rattus norvegicus; assay: Inhibition of colony formation of rat 9LSF cells at 5 to 20 uM after 48 hrs by colony formation assay; type: functional
Summary of the method: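 9L-SF cells were seeded in 60 mm dishes to reach 50% confluence (6.65×10^4 cells/cm²) after 24 h. They were treated 48 h with drug serially diluted from DMSO stock (max 0.05% DMSO), then rinsed, trypsinized, counted and seeded in triplicate flasks for colonies. Lethally irradiated (25 Gy) feeders kept density at 2,000 cells/cm². Survival was normalized to control plating efficiency, with three experiments.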

[33] = Induction of apoptosis in AML04 cells isolated from acute myelogenous leukemia patient after 24 hrs by annexin V/7-AAD/propidium iodide staining-based flow cytometric method; type: functional, cell-based; settings: Homo sapiens; summary of the method: as §4
[34] = Potency index, ratio of PTL EC50 to compound EC50 for human M9-ENL1 cells; type: functional; summary of the method: as §5

Compound: CN(C)CC1C(=O)O[C@@H]2[C@H]3O[C@]3(C)CC/C=C(/COC(=O)c3cc4ccccc4[nH]3)CC[C@@H]12.O=C(O)/C=C/C(=O)O (stereo partly specified)
- GI50 [1]: 2120 nM
- GI50 [2]: 1360 nM
- GI50 [3]: 1490 nM
- GI50 [4]: 1570 nM
- GI50 [5]: 670 nM
- GI50 [6]: 3210 nM
- GI50 [7]: 1850 nM
- GI50 [8]: 2370 nM
- GI50 [9]: 2100 nM
- GI50 [10]: 1710 nM
- GI50 [11]: 1590 nM
- GI50 [12]: 1110 nM
- GI50 [13]: 3360 nM
- GI50 [14]: 350 nM
- GI50 [15]: 2110 nM
- GI50 [16]: 1740 nM
- GI50 [17]: 2070 nM
- GI50 [18]: 630 nM
- GI50 [19]: 2200 nM
- GI50 [20]: 1280 nM
- GI50 [21]: 1980 nM
- GI50 [22]: 3030 nM
- GI50 [23]: 1120 nM
- solubility [24]: Soluble
- GI50 [25]: 1570 nM

Compound: C=C1C(=O)O[C@@H]2[C@H]3O[C@]3(C)CC/C=C(/COC(=O)c3cc4ccccc4[nH]3)CC[C@@H]12
- GI50 [1]: 1390 nM
- GI50 [3]: 1210 nM
- GI50 [4]: 810 nM
- GI50 [5]: 340 nM
- Activity [26]: Active
- GI50 [6]: 1010 nM
- GI50 [7]: 1260 nM
- GI50 [8]: 1420 nM
- EC50 [27]: 2700 nM
- GI50 [9]: 1920 nM
- EC50 [28]: 2900 nM
- GI50 [10]: 370 nM
- GI50 [11]: 1080 nM
- GI50 [12]: 1080 nM
- Activity [29]: Active
- GI50 [15]: < 10 nM
- GI50 [16]: 1140 nM
- Ratio IC50 [30]: 2 - 20
- GI50 [18]: 320 nM
- EC50 [31]: 3500 nM
- GI50 [20]: 760 nM
- GI50 [23]: 300 nM
- inhibition [32]: Active
- EC50 [33]: 2200 nM
- GI50 [25]: < 10 nM

Compound: C=C1C(=O)O[C@@H]2[C@H]3O[C@]3(C)CC/C=C(/COC(=O)/C=C/c3c[nH]c4ccccc34)CC[C@@H]12
- GI50 [1]: 270 nM
- GI50 [2]: 200 nM
- GI50 [3]: 390 nM
- GI50 [4]: 220 nM
- GI50 [5]: 200 nM
- Activity [26]: Active
- GI50 [6]: 170 nM
- GI50 [7]: 200 nM
- GI50 [8]: 320 nM
- EC50 [27]: 910 nM
- GI50 [9]: 200 nM
- EC50 [28]: 320 nM
- GI50 [10]: 220 nM
- GI50 [11]: 270 nM
- GI50 [13]: 230 nM
- Activity [29]: Active
- Ratio IC50 [34]: 9
- GI50 [14]: 170 nM
- GI50 [15]: 200 nM
- GI50 [16]: 170 nM
- GI50 [17]: 220 nM
- Ratio IC50 [30]: >20
- GI50 [18]: 270 nM
- EC50 [31]: 1300 nM
- GI50 [19]: 820 nM
- GI50 [20]: 220 nM
- GI50 [21]: 220 nM
- GI50 [22]: 350 nM
- GI50 [23]: 190 nM
- EC50 [33]: 1000 nM
- GI50 [25]: 170 nM
